≈ marks a conversion by molar mass, not a printed value.
How the values were obtained:
HT-29 = experiment: Cytotoxicity against human HT-29 cells; format: functional; settings: read-out: ED50 (the source's name)
How it was run: (§1)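 Cytotoxicity assay run as previously described, with test compounds at three concentrations (50, 5 and 0.5 µg/mL). HT29 cells are human colon adenocarcinoma. P-388 cells are mouse lymphocytic leukemia, supplied by J. M. Pezzuto.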

P388 = experiment: Cytotoxicity against mouse P388 cells; format: functional; settings: read-out: ED50 (the source's name); how it was run: as §1

**Q.** What does the source list for CC(=O)[C@H]1[C@@H](O)CCC2=C[C@@H](O)C[C@H](C)[C@]21C [LAEVINOL B]?
**A.** EC50 (HT-29): > 5 µg/mL; EC50 (P388): > 5 µg/mL

**Q.** Which EC50 (HT-29) does the source give for CC(=O)[C@H]1C(=O)CCC2=C[C@@H](O)C[C@H](C)[C@]21C [LAEVINOL E] here?
**A.** > 5 µg/mL

**Q.** What about the EC50 (P388) of the same compound?
**A.** > 5 µg/mL

**Q.** CC(=O)[C@H]1[C@H](O)CC[C@]23O[C@H]2CC[C@H](C)[C@@]13C [LAEVINOL H] was tested. Which EC50 (HT-29) did it give?
**A.** > 5 µg/mL

**Q.** And the EC50 (P388)?
**A.** > 5 µg/mL

**Q.** With CC(=O)[C@H]1[C@H](O)CC[C@]23O[C@H]2[C@@H](O)C[C@H](C)[C@@]13C [LAEVINOL F] as the compound, how does the EC50 (HT-29) read?
**A.** > 5 µg/mL

**Q.** What about the EC50 (P388) of the same compound?
**A.** > 5 µg/mL

**Q.** What does the source list for CC(=O)[C@H]1[C@@H](OC=O)CCC2=C[C@@H](O)C[C@H](C)[C@]21C [LAEVINOL A]?
**A.** EC50 (HT-29): > 5 µg/mL; EC50 (P388): > 5 µg/mL

**Q.** For CC(=O)O[C@@H]1C(=O)CCC2=CC(=O)C[C@H](C)[C@@]2(C)/C=C\1C (single isomer, unassigned) [LAEVINONE A], which EC50 (HT-29) is on record?
**A.** > 5 µg/mL

**Q.** And the EC50 (P388)?
**A.** > 5 µg/mL

**Q.** With CC(=O)[C@H]1[C@H](O)CC[C@]23O[C@H]2[C@H](O)C[C@H](C)[C@@]13C [LAEVINOL G] as the compound, how does the EC50 (HT-29) read?
**A.** > 5 µg/mL

**Q.** And the EC50 (P388)?
**A.** > 5 µg/mL

**Q.** CC(=O)[C@H]1[C@@H](O)CCC2=C[C@H](O)C[C@H](C)[C@]21C [LAEVINOL D] was tested. Which EC50 (HT-29) did it give?
**A.** > 5 µg/mL

**Q.** And the EC50 (P388)?
**A.** > 5 µg/mL

**Q.** For CC(=O)[C@H]1[C@H](O)CCC2=C[C@@H](O)C[C@H](C)[C@]21C [LAEVINOL C], which EC50 (HT-29) is on record?
**A.** > 5 µg/mL

**Q.** And the EC50 (P388)?
**A.** > 5 µg/mL

**Q.** C[C@H]1CCC=C2CCC(C(C)(O)CO)=C[C@@]21C (some centres not stated) was tested. Which EC50 (HT-29) did it give?
**A.** 0.33 µg/mL (≈ 1.4 µM)

**Q.** What about the EC50 (P388) of the same compound?
**A.** 0.21 µg/mL (≈ 0.888 µM)

**Q.** How did the EC50 (HT-29) turn out when CC(=O)[C@@H]1C(=O)CC[C@]23O[C@H]2[C@H](O)C[C@H](C)[C@@]13C was run?
**A.** > 5 µg/mL

**Q.** What about the EC50 (P388) of the same compound?
**A.** > 5 µg/mL

Reference: ChEMBL document CHEMBL1151279, “Sesquiterpenoids and norsesquiterpenoids from the Formosan soft coral Lemnalia laevis” (2005)
